From PMC6606825 (Journal of Ginseng Research, 2018)

Assay: Pharmacokinetics of CK and its metabolite 20
Type: in vivo, healthy Chinese volunteers
Method in brief: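 Healthy adults given one oral tablet dose fasting (overnight, or 10 h in a crossover food-effect arm); 30 subjects from the 100/200/400 mg groups were pooled with 24 from 200 mg fasting periods. Plasma was stored at −70°C, extracted with MTBE plus internal standards and assayed by LC-MS/MS. Cmax was observed and AUClast calculated by linear trapezoid, each divided by dose. The metabolite/parent ratio was also calculated. Genotyping used Sequenom MassARRAY, and log-transformed values were compared by one-way ANOVA.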

[1] = ABCC4 rs1151471 CC, n = 2, mean (SD)

20(S)-PPD AUClast/D (ABCB1 rs1045642 AA, mean (SD)): 0.59 (0.42) | 20(S)-PPD Cmax/D (ABCB1 rs1045642 AA, mean (SD)): 0.02 (0.02) | Ratio 20(S)-PPD/CK AUClast/D (ABCB1 rs1045642 AA, mean (SD)): 1.99 (1.55) % | Ratio 20(S)-PPD/CK Cmax/D (ABCB1 rs1045642 AA, mean (SD)): 0.54 (0.42) % | 20(S)-PPD AUClast/D (ABCB1 rs1045642 AG, mean (SD)): 0.87 (0.93) | 20(S)-PPD Cmax/D (ABCB1 rs1045642 AG, mean (SD)): 0.03 (0.03) | Ratio 20(S)-PPD/CK AUClast/D (ABCB1 rs1045642 AG, mean (SD)): 5.28 (8.05) % | Ratio 20(S)-PPD/CK Cmax/D (ABCB1 rs1045642 AG, mean (SD)): 1.49 (2.26) % | 20(S)-PPD AUClast/D (ABCB1 rs1045642 GG, mean (SD)): 0.82 (0.62) | 20(S)-PPD Cmax/D (ABCB1 rs1045642 GG, mean (SD)): 0.03 (0.02) | Ratio 20(S)-PPD/CK AUClast/D (ABCB1 rs1045642 GG, mean (SD)): 3.23 (2.77) % | Ratio 20(S)-PPD/CK Cmax/D (ABCB1 rs1045642 GG, mean (SD)): 0.80 (0.66) % | 20(S)-PPD AUClast/D (ABCB1 rs1128503 AA, mean (SD)): 0.90 (0.79) | 20(S)-PPD Cmax/D (ABCB1 rs1128503 AA, mean (SD)): 0.03 (0.03) | Ratio 20(S)-PPD/CK AUClast/D (ABCB1 rs1128503 AA, mean (SD)): 4.27 (5.15) % | Ratio 20(S)-PPD/CK Cmax/D (ABCB1 rs1128503 AA, mean (SD)): 1.30 (2.07) % | 20(S)-PPD AUClast/D (ABCB1 rs1128503 AG, mean (SD)): 0.77 (0.80) | 20(S)-PPD Cmax/D (ABCB1 rs1128503 AG, mean (SD)): 0.03 (0.03) | Ratio 20(S)-PPD/CK AUClast/D (ABCB1 rs1128503 AG, mean (SD)): 4.67 (7.55) % | Ratio 20(S)-PPD/CK Cmax/D (ABCB1 rs1128503 AG, mean (SD)): 1.12 (1.52) % | 20(S)-PPD AUClast/D (ABCB1 rs1128503 GG, mean (SD)): 0.73 (0.70) | 20(S)-PPD Cmax/D (ABCB1 rs1128503 GG, mean (SD)): 0.02 (0.02) | Ratio 20(S)-PPD/CK AUClast/D (ABCB1 rs1128503 GG, mean (SD)): 1.89 (0.94) % | Ratio 20(S)-PPD/CK Cmax/D (ABCB1 rs1128503 GG, mean (SD)): 0.46 (0.25) % | 20(S)-PPD AUClast/D (ABCB1 rs2032582 AA, mean (SD)): 0.78 (0.53) | 20(S)-PPD Cmax/D (ABCB1 rs2032582 AA, mean (SD)): 0.03 (0.02) | Ratio 20(S)-PPD/CK AUClast/D (ABCB1 rs2032582 AA, mean (SD)): 4.64 (7.42) % | Ratio 20(S)-PPD/CK Cmax/D (ABCB1 rs2032582 AA, mean (SD)): 1.20 (1.55) % | 20(S)-PPD Cmax/D (ABCB1 rs2032582 CA, mean (SD)): 0.03 (0.03) | Ratio 20(S)-PPD/CK AUClast/D (ABCB1 rs2032582 CA, mean (SD)): 4.60 (7.08) % | Ratio 20(S)-PPD/CK Cmax/D (ABCB1 rs2032582 CA, mean (SD)): 1.34 (2.13) % | 20(S)-PPD AUClast/D (ABCB1 rs2032582 CC, mean (SD)): 0.92 (0.62) | 20(S)-PPD Cmax/D (ABCB1 rs2032582 CC, mean (SD)): 0.03 (0.02) | Ratio 20(S)-PPD/CK AUClast/D (ABCB1 rs2032582 CC, mean (SD)): 3.50 (2.84) % | Ratio 20(S)-PPD/CK Cmax/D (ABCB1 rs2032582 CC, mean (SD)): 0.74 (0.49) % | 20(S)-PPD AUClast/D (ABCC2 rs717620 CC, mean (SD)): 0.64 (0.51) | 20(S)-PPD Cmax/D (ABCC2 rs717620 CC, mean (SD)): 0.02 (0.02) | Ratio 20(S)-PPD/CK AUClast/D (ABCC2 rs717620 CC, mean (SD)): 3.02 (4.69) % | Ratio 20(S)-PPD/CK Cmax/D (ABCC2 rs717620 CC, mean (SD)): 0.77 (0.99) % | 20(S)-PPD AUClast/D (ABCC2 rs717620 CT, mean (SD)): 1.09 (1.02) | 20(S)-PPD Cmax/D (ABCC2 rs717620 CT, mean (SD)): 0.04 (0.04) | Ratio 20(S)-PPD/CK AUClast/D (ABCC2 rs717620 CT, mean (SD)): 6.00 (7.83) % | Ratio 20(S)-PPD/CK Cmax/D (ABCC2 rs717620 CT, mean (SD)): 1.65 (2.39) % | 20(S)-PPD AUClast/D (ABCC2 rs2273697 GA, mean (SD)): 0.81 (0.63) | 20(S)-PPD Cmax/D (ABCC2 rs2273697 GA, mean (SD)): 0.03 (0.02) | Ratio 20(S)-PPD/CK AUClast/D (ABCC2 rs2273697 GA, mean (SD)): 4.54 (6.68) % | Ratio 20(S)-PPD/CK Cmax/D (ABCC2 rs2273697 GA, mean (SD)): 0.96 (1.36) % | 20(S)-PPD AUClast/D (ABCC2 rs2273697 GG, mean (SD)): 0.83 (0.84) | 20(S)-PPD Cmax/D (ABCC2 rs2273697 GG, mean (SD)): 0.03 (0.03) | Ratio 20(S)-PPD/CK AUClast/D (ABCC2 rs2273697 GG, mean (SD)): 4.19 (6.15) % | Ratio 20(S)-PPD/CK Cmax/D (ABCC2 rs2273697 GG, mean (SD)): 1.22 (1.87) % | 20(S)-PPD AUClast/D (ABCC2 rs2756109 GG, mean (SD)): 0.61 (0.41) | 20(S)-PPD Cmax/D (ABCC2 rs2756109 GG, mean (SD)): 0.02 (0.02) | Ratio 20(S)-PPD/CK AUClast/D (ABCC2 rs2756109 GG, mean (SD)): 2.42 (1.84) % | 20(S)-PPD AUClast/D (ABCC2 rs3740066 CC, mean (SD)): 0.64 (0.51) | 20(S)-PPD Cmax/D (ABCC2 rs3740066 CC, mean (SD)): 0.02 (0.02) | Ratio 20(S)-PPD/CK AUClast/D (ABCC2 rs3740066 CC, mean (SD)): 3.03 (4.8) % | Ratio 20(S)-PPD/CK Cmax/D (ABCC2 rs3740066 CC, mean (SD)): 0.78 (1.02) % | 20(S)-PPD AUClast/D (ABCC2 rs3740066 CT, mean (SD)): 1.06 (0.99) | 20(S)-PPD Cmax/D (ABCC2 rs3740066 CT, mean (SD)): 0.04 (0.03) | Ratio 20(S)-PPD/CK AUClast/D (ABCC2 rs3740066 CT, mean (SD)): 5.95 (7.51) % | Ratio 20(S)-PPD/CK Cmax/D (ABCC2 rs3740066 CT, mean (SD)): 1.63 (2.29) % | 20(S)-PPD AUClast/D (ABCC2 rs3740066 TT, n = 1): 0.58 (—) | 20(S)-PPD Cmax/D (ABCC2 rs3740066 TT, n = 1): 0.01 (—) | Ratio 20(S)-PPD/CK AUClast/D (ABCC2 rs3740066 TT, n = 1): 1.04 (—) % | Ratio 20(S)-PPD/CK Cmax/D (ABCC2 rs3740066 TT, n = 1): 0.22 (—) % | 20(S)-PPD AUClast/D (ABCC3 rs4148416 CC, mean (SD)): 0.77 (0.69) | 20(S)-PPD Cmax/D (ABCC3 rs4148416 CC, mean (SD)): 0.03 (0.02) | Ratio 20(S)-PPD/CK AUClast/D (ABCC3 rs4148416 CC, mean (SD)): 3.64 (5.23) % | Ratio 20(S)-PPD/CK Cmax/D (ABCC3 rs4148416 CC, mean (SD)): 0.90 (1.07) % | 20(S)-PPD AUClast/D (ABCC3 rs4148416 CT, mean (SD)): 0.99 (1.01) | 20(S)-PPD Cmax/D (ABCC3 rs4148416 CT, mean (SD)): 0.04 (0.04) | Ratio 20(S)-PPD/CK AUClast/D (ABCC3 rs4148416 CT, mean (SD)): 6.12 (8.47) % | Ratio 20(S)-PPD/CK Cmax/D (ABCC3 rs4148416 CT, mean (SD)): 1.87 (2.85) % | 20(S)-PPD AUClast/D (ABCC3 rs4793665 CT, mean (SD)): 0.61 (0.58) | 20(S)-PPD Cmax/D (ABCC3 rs4793665 CT, mean (SD)): 0.02 (0.02) | Ratio 20(S)-PPD/CK AUClast/D (ABCC3 rs4793665 CT, mean (SD)): 2.27 (2.88) % | Ratio 20(S)-PPD/CK Cmax/D (ABCC3 rs4793665 CT, mean (SD)): 0.54 (0.52) % | 20(S)-PPD AUClast/D (ABCC3 rs4793665 TT, mean (SD)): 0.89 (0.82) | 20(S)-PPD Cmax/D (ABCC3 rs4793665 TT, mean (SD)): 0.03 (0.03) | Ratio 20(S)-PPD/CK AUClast/D (ABCC3 rs4793665 TT, mean (SD)): 4.86 (6.83) % | Ratio 20(S)-PPD/CK Cmax/D (ABCC3 rs4793665 TT, mean (SD)): 1.32 (1.92) % | 20(S)-PPD AUClast/D (ABCC3 rs12051822 GA, mean (SD)): 1.17 (0.94) | 20(S)-PPD Cmax/D (ABCC3 rs12051822 GA, mean (SD)): 0.04 (0.03) | Ratio 20(S)-PPD/CK AUClast/D (ABCC3 rs12051822 GA, mean (SD)): 6.84 (8.31) % | Ratio 20(S)-PPD/CK Cmax/D (ABCC3 rs12051822 GA, mean (SD)): 1.44 (1.56) % | 20(S)-PPD AUClast/D (ABCC3 rs12051822 GG, mean (SD)): 0.74 (0.72) | 20(S)-PPD Cmax/D (ABCC3 rs12051822 GG, mean (SD)): 0.03 (0.03) | Ratio 20(S)-PPD/CK AUClast/D (ABCC3 rs12051822 GG, mean (SD)): 3.60 (5.48) % | Ratio 20(S)-PPD/CK Cmax/D (ABCC3 rs12051822 GG, mean (SD)): 1.09 (1.81) % | 20(S)-PPD AUClast/D [1]: 2.65 (1.59) | 20(S)-PPD Cmax/D [1]: 0.09 (0.03) | Ratio 20(S)-PPD/CK AUClast/D [1]: 20.61 (14.96) % | Ratio 20(S)-PPD/CK Cmax/D [1]: 4.33 (2.43) % | 20(S)-PPD AUClast/D (ABCC4 rs1151471 TC, mean (SD)): 0.99 (0.81) | 20(S)-PPD Cmax/D (ABCC4 rs1151471 TC, mean (SD)): 0.04 (0.03) | Ratio 20(S)-PPD/CK AUClast/D (ABCC4 rs1151471 TC, mean (SD)): 5.99 (7.30) % | Ratio 20(S)-PPD/CK Cmax/D (ABCC4 rs1151471 TC, mean (SD)): 1.83 (2.49) % | 20(S)-PPD AUClast/D (ABCC4 rs1151471 TT, mean (SD)): 0.58 (0.54) | 20(S)-PPD Cmax/D (ABCC4 rs1151471 TT, mean (SD)): 0.02 (0.02)
Compound: CC(C)=CCC[C@](C)(O)[C@H]1CC[C@]2(C)[C@@H]1[C@H](O)C[C@@H]1[C@@]3(C)CC[C@H](O)C(C)(C)[C@@H]3CC[C@]12C [20(S)-PPD, 20(S)-protopanaxadiol]
